Assay results: ChEMBL document CHEMBL1142089, “High-level telithromycin resistance in a clinical isolate of Streptococcus pneumoniae” (2007)
Converted amounts (≈) assume the structure as drawn.

Assays:
Type in all cases: functional
Streptococcus pneumoniae [1] = assay: Antimicrobial activity against Streptococcus pneumoniae PC13 transformants
Method in brief: (§1)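 MIC by agar dilution per CLSI guidelines, also by Etest. Pneumococci grown at 37°C in 5% CO2 on Mueller-Hinton agar with 5% horse blood. Interpreted with CLSI breakpoints; for telithromycin ≤1 μg/ml susceptible, 2 μg/ml intermediate, ≥4 μg/ml resistant.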

Streptococcus pneumoniae [2] = assay: Antimicrobial activity against Streptococcus pneumoniae PC13 isolate with erm(B) mutation; method in brief: as §1
Streptococcus pneumoniae [3] = assay: Antimicrobial activity against Streptococcus pneumoniae PC13 isolate with L4 mutation; method in brief: as §1
Streptococcus pneumoniae [4] = assay: Antimicrobial activity against Streptococcus pneumoniae R6 transformants; method in brief: as §1
Streptococcus pneumoniae [5] = assay: Antimicrobial activity against Streptococcus pneumoniae BSF-11524 isolate with erm(B) and L4 mutation; method in brief: as §1
Streptococcus pneumoniae [6] = assay: Antimicrobial activity against Streptococcus pneumoniae R6 with L4 69GTG71 to TPS mutation; method in brief: as §1
Streptococcus pneumoniae [7] = assay: Antimicrobial activity against Streptococcus pneumoniae PC13 isolate with L4 69GTG71 to TPS mutation; method in brief: as §1
Streptococcus pneumoniae [8] = assay: Antimicrobial activity against Streptococcus pneumoniae R6 with L4 mutation; method in brief: as §1

Structure (SMILES)	MIC (Streptococcus pneumoniae [1])	MIC (Streptococcus pneumoniae [2])	MIC (Streptococcus pneumoniae [3])	MIC (Streptococcus pneumoniae [4])	MIC (Streptococcus pneumoniae [5])	MIC (Streptococcus pneumoniae [6])	MIC (Streptococcus pneumoniae [7])	MIC (Streptococcus pneumoniae [8])
CC[C@H]1OC(=O)[C@H](C)[C@@H](O[C@H]2C[C@@](C)(OC)[C@@H](O)[C@H](C)O2)[C@H](C)[C@@H](O[C@@H]2O[C@H](C)C[C@H](N(C)C)[C@H]2O)[C@](C)(O)C[C@@H](C)CN(C)[C@H](C)[C@@H](O)[C@]1(C)O [AZITHROMYCIN]	> 256 µg/mL	> 256 µg/mL	> 256 µg/mL	0.25 µg/mL (≈ 0.334 µM)	> 256 µg/mL	> 256 µg/mL	> 256 µg/mL	> 256 µg/mL
O=C(N[C@H](CO)[C@H](O)c1ccc([N+](=O)[O-])cc1)C(Cl)Cl [CHLORAMPHENICOL]	12 µg/mL (≈ 37.1 µM)	12 µg/mL (≈ 37.1 µM)	12 µg/mL (≈ 37.1 µM)	1.5 µg/mL (≈ 4.64 µM)	2 µg/mL (≈ 6.19 µM)	2 µg/mL (≈ 6.19 µM)	12 µg/mL (≈ 37.1 µM)	2 µg/mL (≈ 6.19 µM)
CC[C@H]1OC(=O)[C@H](C)[C@@H](O[C@H]2C[C@@](C)(OC)[C@@H](O)[C@H](C)O2)[C@H](C)[C@@H](O[C@@H]2O[C@H](C)C[C@H](N(C)C)[C@H]2O)[C@](C)(OC)C[C@@H](C)C(=O)[C@H](C)[C@@H](O)[C@]1(C)O [CLARITHROMYCIN]	> 256 µg/mL	> 256 µg/mL	> 256 µg/mL	0.06 µg/mL (≈ 0.0802 µM)	> 256 µg/mL	24 µg/mL (≈ 32.1 µM)	> 256 µg/mL	24 µg/mL (≈ 32.1 µM)
CCC[C@@H]1C[C@@H](C(=O)N[C@@H]([C@H]2O[C@H](SC)[C@H](O)[C@@H](O)[C@H]2O)[C@H](C)Cl)N(C)C1 [CLINDAMYCIN]	> 256 µg/mL	> 256 µg/mL	> 256 µg/mL	0.06 µg/mL (≈ 0.141 µM)	> 256 µg/mL	0.094 µg/mL (≈ 0.221 µM)	> 256 µg/mL	0.125 µg/mL (≈ 0.294 µM)
CC[C@H]1OC(=O)[C@H](C)[C@@H](O[C@H]2C[C@@](C)(OC)[C@@H](O)[C@H](C)O2)[C@H](C)[C@@H](O[C@@H]2O[C@H](C)C[C@H](N(C)C)[C@H]2O)[C@](C)(O)C[C@@H](C)C(=O)[C@H](C)[C@@H](O)[C@]1(C)O [ERYTHROMYCIN]	> 256 µg/mL	> 256 µg/mL	> 256 µg/mL	0.094 µg/mL (≈ 0.128 µM)	> 256 µg/mL	> 256 µg/mL	> 256 µg/mL	> 256 µg/mL
CC[C@H]1OC(=O)[C@H](C)C(=O)[C@H](C)[C@@H](O[C@@H]2O[C@H](C)C[C@H](N(C)C)[C@H]2O)[C@](C)(OC)C[C@@H](C)C(=O)[C@H](C)[C@H]2N(CCCCn3cnc(-c4cccnc4)c3)C(=O)O[C@]12C [TELITHROMYCIN]	0.06 µg/mL (≈ 0.0739 µM)	1 µg/mL (≈ 1.23 µM)	> 256 µg/mL	0.015 µg/mL (≈ 0.0185 µM)	> 256 µg/mL	0.12 µg/mL (≈ 0.148 µM)	> 256 µg/mL	0.12 µg/mL (≈ 0.148 µM)
CN(C)[C@@H]1C(O)=C(C(N)=O)C(=O)[C@@]2(O)C(O)=C3C(=O)c4c(O)cccc4[C@@](C)(O)[C@H]3C[C@@H]12 [TETRACYCLINE]	12 µg/mL (≈ 27 µM)	8 µg/mL (≈ 18 µM)	12 µg/mL (≈ 27 µM)	0.094 µg/mL (≈ 0.212 µM)	12 µg/mL (≈ 27 µM)	0.06 µg/mL (≈ 0.135 µM)	8 µg/mL (≈ 18 µM)	0.094 µg/mL (≈ 0.212 µM)
